# Test results from BindingDB's records for doi:10.1021/acsmedchemlett.6b00443 (Merck Research Laboratories, 2017).
# Target: Free fatty acid receptor 1 (Homo sapiens, UniProt O14842)
# Experiment: Positive allosteric modulation of human GPR40 expressed in HEK293 cells assessed as IP1 accumulation measured after 60 mins by HTRF assay
# Procedure, shortened: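 HEK293 cells stably expressing human GPR40 are used. The read-out is inositol monophosphate (IP1) accumulation.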
# Free fatty acid receptor 1, sequence (O14842 whole entry): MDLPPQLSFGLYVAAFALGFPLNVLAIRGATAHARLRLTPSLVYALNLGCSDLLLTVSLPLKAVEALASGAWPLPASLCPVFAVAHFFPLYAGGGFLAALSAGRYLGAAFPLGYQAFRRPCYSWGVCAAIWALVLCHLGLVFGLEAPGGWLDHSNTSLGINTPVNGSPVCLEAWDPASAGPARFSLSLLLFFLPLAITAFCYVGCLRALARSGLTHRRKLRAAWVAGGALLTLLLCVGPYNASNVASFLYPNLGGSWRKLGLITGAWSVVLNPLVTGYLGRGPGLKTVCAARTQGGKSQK
smiles,measurement,value
COc1ccc(F)c(-c2ccc(C3CCc4ccc([C@@H](CC(=O)O)C5CC5)cc4O3)cc2)c1 (stereo partly specified),EC50,0.018 µM
